Screening data from PubChem BioAssay.
The list is not random: actives were taken first. Their share in the collection is about 3.5%.
RGS4 block: RGS4 inhibitors, primary screen, cell-based, HEK293 M3R inducible RGS4, calcium flux; Fluo-4 calcium flux; active compounds read high; triggered by carbachol at its EC20; B-score at 10 µM; 310,000 tested, 0.45% active;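 active means B-score, a plate-corrected calcium signal, over three deviations above library mean, with baseline fluorescence within five deviations of library mean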;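 further: RGS4 expression induced by doxycycline in cells with stable M3 receptor; B-score is computed from the integrated fluorescence ratio over baseline after carbachol; higher B-score means a larger calcium signal and so more RGS4 inhibition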
Target sequence (P49798 whole entry, looked up): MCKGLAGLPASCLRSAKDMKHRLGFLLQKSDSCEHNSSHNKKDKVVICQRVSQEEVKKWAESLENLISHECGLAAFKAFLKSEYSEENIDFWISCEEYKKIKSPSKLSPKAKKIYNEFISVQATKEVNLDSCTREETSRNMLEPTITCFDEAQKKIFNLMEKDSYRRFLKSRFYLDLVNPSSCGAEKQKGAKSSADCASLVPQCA
MrgX1 antagonist: antagonists of human MrgX1 receptor, primary screen, HEK293 cells, Fluo-4 calcium flux. Mas-related G-protein coupled receptor member X1 (Homo sapiens), Q96LB2. BAM8-22 antagonism; active compounds read low. B-score at 10 µM. 310,000 tested, 1.3% active. AID 588676, 2011;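 active means calcium-response B-score plate-corrected more than 3 library SD below zero, starting fluorescence within 5 deviations, no agonist response on first addition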;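 further: peak minus trough fluorescence over baseline after final BAM8-22 challenge near maximal dose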
Target sequence (Q96LB2 whole entry, looked up): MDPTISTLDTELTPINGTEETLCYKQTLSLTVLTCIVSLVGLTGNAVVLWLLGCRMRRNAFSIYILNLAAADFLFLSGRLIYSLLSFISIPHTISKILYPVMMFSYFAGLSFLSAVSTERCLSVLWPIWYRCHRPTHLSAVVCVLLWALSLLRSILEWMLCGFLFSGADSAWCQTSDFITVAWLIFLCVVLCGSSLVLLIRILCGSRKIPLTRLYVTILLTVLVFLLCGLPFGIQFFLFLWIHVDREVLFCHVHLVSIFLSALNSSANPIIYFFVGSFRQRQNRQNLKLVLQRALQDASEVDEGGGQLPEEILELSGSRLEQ
MrgX1 agonist: agonists of human MrgX1 receptor, primary screen, HEK293 cells, Fluo-4 calcium flux; Mas-related G-protein coupled receptor member X1 (Homo sapiens), Q96LB2; Fluo-4 calcium fluorescence, agonist mode; active compounds read high; B-score at 10 µM; 310,000 tested, 0.44% active; AID 588627, 2011;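 active means calcium response B-score plate-corrected fluorescence ratio at least 3 library SD, with starting fluorescence B-score inside 5 SD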
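Test system: HEK293 cells stably expressing human MrgX1 receptor; amount: 15,000 cells per well; doses: compound delivered in addition one of three; times: overnight plating before 1 h dye loading; detection: Fluo-4 NW calcium-flux fluorescence, kinetic read; read-out basis: B-scored fluorescence response ratio; controls: positive and negative controls per plate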
RGS4 pot: RGS4 potentiators or activators, primary screen, cell-based, HEK293 M3R inducible RGS4, calcium flux | 310,000 tested, 0.92% active | carbachol calcium flux Fluo4; active compounds read low | B-score at 10 µM;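 active means B-score of the integrated calcium signal more than 4 SD below the library mean, with starting fluorescence not abnormally high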;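 further: negative B-score means reduced calcium response which marks RGS4 activation or potentiation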
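System – HEK293 FlpIn-TREx cells, stable M3R, doxycycline-inducible RGS4 · Reagent – ECmax carbachol challenge · Times – compound preincubation 20 min at room temperature before agonist · Technique – Fluo4 fluorescence kinetic imaging of calcium · Measure – B score of integrated Fluo4 ratio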
MrgX1 allo act: positive allosteric modulators of MrgX1, primary screen, HEK293 cells, Fluo-4 calcium flux | FDSS; active compounds read high | B-score at 10 µM | 310,000 tested, 0.63% active | AID 588675, 2011;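 active means plate-corrected calcium response at least 3 library SD above typical, normal starting fluorescence, not activating the receptor alone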;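 further: compound read alongside a low EC10 to EC30 dose of BAM8-22 agonist; peak minus trough fluorescence over baseline measured at the second addition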
MrgX1 ant reconf: MrgX1 receptor antagonists, duplicate retest, confirmation, HEK293 cells, Fluo-4 calcium flux; shares compounds with MrgX1 antagonist; BAM8-22 calcium flux; active compounds read low; remaining BAM8-22 calcium response % of control (active compounds read low), % at 10 µM; 2,300 tested, 19% active; AID 602420, 2012;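 active means remaining agonist calcium response no higher than 100% minus 3 SD of agonist-only control wells, with starting fluorescence near control levels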;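 further: agonist BAM8-22 given at a near maximal EC90 to ECmax level; peak minus minimum fluorescence divided by baseline after agonist addition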
HEK293 Ca flux: nonspecific calcium signal in parental HEK293, confirmation, counter-screen for MrgX1 antagonist project, parental HEK293 cells, Fluo-4 calcium flux. shares compounds with MrgX1 antagonist. Fluo-4 calcium fluorescence, FDSS. fluorescence ratio F(max-min)/F0 at 10 µM. 4,000 tested, 2% active;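 active means duplicate-averaged calcium fluorescence ratio at least three times the standard deviation of buffer wells, a nonspecific response in parental cells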
HEK293 Ca counter: calcium response in parental HEK293 cells, primary screen, counter-screen for MrgX1 allosteric activator project, cell-based, Fluo-4 calcium flux, duplicate. Fluo-4 fluorescence ratio; active compounds read high. 4,000 tested, 0.4% active. shares compounds with MrgX1 antagonist. fluorescence ratio F(max-min)/F0 at 10 µM;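 active means calcium fluorescence ratio, averaged over duplicates, at least 3 SD of the buffer-well ratio, meaning a nonspecific response in receptor-free cells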;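 further: untransfected parental HEK293 lacking MrgX1 used as counterscreen for MrgX1 allosteric activators; fluorescence change taken during the second addition on a kinetic imager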
HEK293 Ca cntr2: calcium response in parental HEK293 cells, primary screen, counter-screen for MrgX1 agonist project, cell-based, Fluo-4 calcium flux, duplicate, agonist mode | shares compounds with MrgX1 antagonist | Fluo-4 calcium fluorescence (FDSS); active compounds read high | fluorescence ratio F(max-min)/F0 at 10 µM | 4,000 tested, 8.7% active | AID 624115, 2012;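 active means calcium fluorescence ratio at least three times the spread of buffer wells, meaning a non-specific response in parental cells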
Numbers stand for hits; - = inactive; . = no result given; ! = not confirmed by another sample.

SMILES | RGS4 block | MrgX1 antagonist | MrgX1 agonist | RGS4 pot | MrgX1 allo act | MrgX1 ant reconf | HEK293 Ca flux | HEK293 Ca counter | HEK293 Ca cntr2
CN1CCN(C(=O)CSc2nc(-c3cccs3)cc(-c3cccs3)c2C#N)CC1 | - | - | - | - | - | . | . | . | .
O=C(CSc1nc2ccccc2s1)NCC1CCCO1 (stereo not given) | - | -5.94 | - | - | - | - | - | - | -
Cc1cc(Cl)ccc1Oc1ccccc1C(=O)CC#N | - | - | - | - | - | . | . | . | .
NC(=O)CC(NC(=O)Cc1ccc(Cl)cc1)c1ccc(NC2CCCCCC2)c([N+](=O)[O-])c1 (stereo not given) | - | - | - | - | - | . | . | . | .
Cc1ccnc(N2CCC(C(=O)Nc3cccc(C(F)(F)F)c3)CC2)n1 | - | -4.8 | - | - | - | - | - | - | -
COc1ccccc1NC(=O)c1ccc2nc(C)c(C)nc2c1 | - | -8.1 | - | - | - | - | - | - | -
CCN(CC)S(=O)(=O)c1ccc(NC2c3ncccc3C(=O)N2Cc2ccccc2)cc1 (stereo not given) | - | -9.3 | - | - | - | - | - | - | -
COCCNC(=O)C(c1ccc(F)cc1)N(C(=O)CCC(=O)Nc1nccs1)c1cccc(C)c1 (stereo not given) | - | - | - | - | - | . | . | . | .
NS(=O)(=O)c1ccc(-n2nncc2C23CC4CC(CC(C4)C2)C3)cc1 | - | -7.3 | - | - | - | - | - | - | -
Cc1cc(/C=N\NC(=O)CC(=O)NC2CCCCC2)c(C)n1-c1ccc(Cl)c(Cl)c1 | - | - | - | - | - | . | . | . | .
Cc1sc2nc(SCC(=O)NCc3ccco3)n(C)c(=O)c2c1C | - | - | - | - | - | . | . | . | .
O=C(O)c1ccc(N2CCCCC2)cc1 | - | -6.4 | - | - | - | - | - | - | -
COc1cc2ccccc2cc1C(=O)Nc1nccs1 | - | -4.6 | - | - | - | - | - | - | -
COc1ccc(NC(=O)CSc2nnc(-c3ccccc3)n2N)cc1 | - | - | - | - | - | . | . | . | .
CCC(C)NC(=O)CCc1c(C)nc2c(c(C)nn2-c2ccccc2)c1C (stereo not given) | - | - | - | - | - | . | . | . | .
COC(=O)c1ccc(Oc2ccc(S(=O)(=O)N3CCCCC3)cc2N)cc1 | - | -4.9 | - | - | - | - | - | - | -
O=C(O)Cn1nnnc1-c1ccc(F)cc1 | - | -5.6 | - | - | - | - | - | - | -
CCN(CC)S(=O)(=O)c1cc(NC(=O)CN2C(=O)NC3(CCCc4ccccc43)C2=O)ccc1C (stereo not given) | - | -6.07 | - | - | - | 85.3% | - | - | -
COc1ccc(NS(=O)(=O)c2cccc(C(=O)NCc3ccco3)c2)cc1 | - | -6.5 | - | - | - | - | - | - | 55
COc1ccc(OCC(=O)Nc2ccc(Cl)cc2)cc1 | - | -5 | - | - | - | - | - | - | -
O=C(c1ccc2c(c1)OCO2)N1CCN(S(=O)(=O)c2ccc(Cl)cc2)CC1 | - | -4.5 | - | - | - | - | - | - | -
CC(C)c1nc2sc3c(=S)nc[nH]c3c2c2c1CCC2 | - | - | - | - | - | . | . | . | .
Cc1ccc(C(=O)c2c[nH]c3c(F)cc(F)cc3c2=O)cc1 | - | -6.78 | - | - | - | - | - | - | -
COc1ccc(C2=Nn3c(nnc3-c3ccccn3)SC2)cc1OC | - | - | - | - | - | . | . | . | .
COc1cccc(CNc2nnnn2C)c1 | - | - | - | - | - | . | . | . | .
SMILES | RGS4 block | MrgX1 antagonist | MrgX1 agonist | RGS4 pot | MrgX1 allo act | MrgX1 ant reconf | HEK293 Ca flux | HEK293 Ca counter | HEK293 Ca cntr2
O=C(N/N=C/c1cccnc1)c1cc(-c2ccc(Br)cc2)nc2ccccc12 | - | - | - | - | - | . | . | . | .
O=C(Nc1ccccc1N1CCCCC1)c1ccc(-c2cccc(Cl)c2)o1 | - | - | - | - | - | . | . | . | .
CCOC(=O)CCc1c(C)nc2cc(C3CCCN(C(=O)OC(C)(C)C)C3)[nH]n2c1=O (stereo not given) | . | -5.4 | - | . | - | - | - | - | -
CC12C(=O)N(c3ccccn3)C(=O)C1C1C=CC2C1 (stereo not given) | - | -5 | - | - | - | - | - | - | -
O=C(CSc1nc2ccccc2[nH]1)c1c[nH]c2ccccc12 | - | -5.7 | - | - | - | - | - | - | -
COc1ccc(C(=O)N2CCCc3ccccc32)cc1 | - | - | - | - | - | . | . | . | .
CCc1cccc(CC)c1NC(=O)COn1nnc2ccc(C(F)(F)F)cc21 | - | - | - | - | - | . | . | . | .
N=c1n(Cc2ccccc2)c2ccccc2n1CC(O)c1ccccc1 (stereo not given) | - | -5.6 | - | - | - | - | - | - | -
CCOC(=O)c1cnc(SC)nc1Oc1cccc(NS(=O)(=O)c2ccc(F)cc2)c1 | - | -6.83 | - | - | - | - | - | - | -
O=C(O)CCSc1ccc2ccccc2n1 | - | -6.7! | - | - | - | - | - | - | -
CCOC(=O)Cc1ccc2sc(-c3ccccc3)nc2c1 | - | - | - | - | - | . | . | . | .
CN(CCCC1CCCC1)C(=O)c1cc(COc2ccc(F)cc2F)on1 | - | - | - | - | - | . | . | . | .
O=C(c1nc2nc(-c3ccccc3)cc(C(F)(F)F)n2n1)N1CCOCC1 | - | -5.5 | - | - | - | 85% | - | - | -
Cc1[nH]nc2c1C1(C(=O)N(Cc3ccc(Cl)cc3)c3ccccc31)C(C#N)=C(N)O2 (stereo not given) | - | - | - | - | - | . | . | . | .
CCOc1ccccc1N1CCN(C/C=C/c2ccc(N(C)C)cc2)CC1 | - | -4.7 | - | - | - | - | - | - | -
CCOC(=O)Cc1csc(NC(=O)Nc2cccc(Cl)c2)n1 | - | -7.4 | - | - | - | - | - | - | -
CCOc1ccccc1CN1CCNC(=O)C1CC(=O)NCc1cc(C)n(C)n1 (stereo not given) | - | - | - | - | - | . | . | . | .
Cc1oc(C)c(C(=O)O)c1C(=O)O | - | - | - | - | - | . | . | . | .
